One data set has as its system Plasmodium falciparum. Nature of the data set: Antiplasmodial activity against chloroquine/purimethamine/proguanil-resistant Plasmodium falciparum K1 infected in human A+ erythrocytes assessed as reduction in parasitaemia measured after 72 hrs by SYBR Green I fluorescence-based assay. In kind it is functional, organism-based. Conditions: K1, 72 h.
Data set [1] is described as follows: Cytotoxicity against human HepG2 cells measured after 72 hrs by MTT assay. It is filed as cell-based. An outline of the steps: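 Cells seeded at 5.10³ per well in complete medium at 37 °C, humidified 6% CO₂, and left 24 h. Compound was added in DMSO (final under 0.5% v/v) over a range of concentrations for 72 h at 37 °C, in triplicate. Wells were checked under the microscope for precipitate. MTT (0.5 mg/mL in FCS-free medium) was added for 2 h, then A570 read with a 630 nm reference. Viability was taken as % of control, CC50 from dose–response, mean of three independent experiments.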

The nature of data set [2]: Selectivity index, ratio of CC50 for human HepG2 cells to IC50 for chloroquine/purimethamine/proguanil-resistant Plasmodium falciparum K1. In kind it is functional. An outline of the steps:
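SI = CC50/IC50 (K1). […] MTT at 0.5 mg/mL was added for 2 h, and absorbance read at 570 nm against 630 nm reference. Viability was taken as % of control, and CC50 is the mean of three independent experiments.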

The nature of data set [3]: Solubility of compound in RPMI1640 culture medium containing 25mM HEPES, 25 mM NaHCO3 and 10% A+ human serum. It is filed as physicochemical.

Where only a bound is given, the exact number is not on record here.

As usually defined, the IC50 is the concentration at which inhibition is half-maximal. In general, CC50 refers to the concentration at which the toxic effect on the cells reaches its halfway point. A low value points to harm at low concentration. For the compound `Cc1occc(=O)c1Oc1nc(C(Cl)(Cl)Cl)nc2ccccc12`, the IC50 in the data set with Plasmodium falciparum was greater than 10000 nM. In data set [1], the CC50 at 72 h is 62.7 µM. Further, the “Ratio CC50/IC50” value in data set [2] was less than 6.3. Further, in data set [3], the solubility result is “soluble”.
Turning to `CC(Oc1nc(C(Cl)(Cl)Cl)nc2ccccc12)c1ccc(Cl)cc1` (configuration not stated), the IC50 in the data set with Plasmodium falciparum amounted to 3500 nM. The compound further displayed a CC50 at 72 h in data set [1] of 25.1 µM. In addition, the “Ratio CC50/IC50” value in data set [2] stood at 7.2. In addition, in data set [3], the solubility result is given as “soluble”.
Regarding `O=[N+]([O-])c1cccc(COc2nc(C(Cl)(Cl)Cl)nc3ccccc23)c1`, the IC50 in the data set with Plasmodium falciparum stood at 2200 nM. Moreover, the midpoint of cytotoxicity in data set [1], the CC50 at 72 h, lay at 29.9 µM. Further, the “Ratio CC50/IC50” value in data set [2] was 13.6. Besides, the solubility entry in data set [3] was “soluble”.
For the compound `CC(Oc1nc(C(Cl)(Cl)Cl)nc2ccccc12)c1ccccc1` (configuration not stated), the IC50 in the data set with Plasmodium falciparum worked out at 3300 nM. In data set [1], this compound yielded a CC50 at 72 h of 39.9 µM. Also, the “Ratio CC50/IC50” value in data set [2] stood at 12.1. In data set [3], the solubility entry was “soluble”.
`C#CC(Oc1nc(C(Cl)(Cl)Cl)nc2ccccc12)c1ccccc1` (configuration not stated): the IC50 in the data set on Plasmodium falciparum came to 2400 nM. This compound also showed a half-maximal cytotoxic concentration (CC50) at 72 h in data set [1] of 24.6 µM. The “Ratio CC50/IC50” value in data set [2] worked out at 10.2. In addition, the solubility entry in data set [3] is recorded as “soluble”.
In the case of `O=[N+]([O-])c1cc2c(cc1COc1nc(C(Cl)(Cl)Cl)nc3ccccc13)OCO2`, in the data set on Plasmodium falciparum, the IC50 turned out to be 3100 nM. Half-maximal cytotoxicity in data set [1] (CC50 at 72 h) was put at 28.7 µM. In addition, the “Ratio CC50/IC50” value in data set [2] is 9.3. Further, the solubility entry in data set [3] is listed as “soluble”.
The like results for `N#CC(Oc1nc(C(Cl)(Cl)Cl)nc2ccccc12)c1ccccc1` (configuration not stated) were, in that order, 1500 nM, 25.7 µM, 17.1 and “soluble”.
Take `ClC(Cl)(Cl)c1nc(Oc2ccccc2Br)c2ccccc2n1`: the IC50 in the data set on Plasmodium falciparum worked out at 1900 nM. Moreover, the midpoint of cytotoxicity in data set [1], the CC50 at 72 h, lay at 26.2 µM. For the same compound, the “Ratio CC50/IC50” value in data set [2] is reported as 13.8. The solubility entry in data set [3] is “soluble”.
Turning to `ClC(Cl)(Cl)c1nc(Oc2c(Br)cc(Br)c3cccnc23)c2ccccc2n1`, the IC50 in the data set with Plasmodium falciparum is greater than 10000 nM. In data set [1], this compound came in with a CC50 at 72 h of 4.9 µM. Also, the “Ratio CC50/IC50” value in data set [2] was less than 0.5. Further, the solubility result in data set [3] is given as “soluble”.
In the case of `Fc1c(F)c(F)c(Oc2nc(C(Cl)(Cl)Cl)nc3ccccc23)c(F)c1F`, the IC50 with Plasmodium falciparum amounted to 4400 nM. In data set [1], this compound had a CC50 at 72 h of 43.7 µM. Besides, the “Ratio CC50/IC50” value in data set [2] came out at 9.9. In data set [3], the solubility result was “soluble”.
Turning to `CC(=O)c1ccccc1Oc1nc(C)nc2ccccc12`, the IC50 in the data set with Plasmodium falciparum was greater than 15000 nM. Further, the solubility entry in data set [3] was “soluble”.
On to `CC(=O)c1ccc(Oc2nc(C(Cl)(Cl)Cl)nc3ccccc23)cc1`, for which the IC50 in the data set with Plasmodium falciparum amounted to 2300 nM. The same compound gave a CC50 at 72 h in data set [1] of 49.5 µM. Moreover, in data set [2], the “Ratio CC50/IC50” value is 21.5. In addition, the solubility entry in data set [3] is listed as “soluble”.
The like results for `Clc1ccc(Oc2nc(C(Cl)(Cl)Cl)nc3ccccc23)c(Cl)c1` were, in that order, 1200 nM, 22.1 µM, 18.4 and “soluble”.
On to `ClC(Cl)(Cl)c1nc(Oc2cccc(Br)c2)c2ccccc2n1`, for which, in the data set on Plasmodium falciparum, the IC50 stood at 2300 nM. Besides, the cytotoxic concentration (CC50) at 72 h in data set [1] amounted to 36.7 µM. Moreover, the “Ratio CC50/IC50” value in data set [2] is reported as 16. In addition, the solubility entry in data set [3] was “soluble”.
The like results for `CC(=O)c1ccccc1Oc1nc(C(Cl)(Cl)Cl)nc2ccccc12` were, in that order, 1500 nM, 40 µM, 26.7 and “soluble”.
Take `O=[N+]([O-])c1ccc(/C=C/COc2nc(C(Cl)(Cl)Cl)nc3ccccc23)cc1`: the IC50 in the data set with Plasmodium falciparum stood at 2600 nM. Moreover, it took 31.2 µM to reach half-maximal cytotoxicity in data set [1] (CC50 at 72 h). In addition, the “Ratio CC50/IC50” value in data set [2] is 12. In data set [3], the solubility entry is given as “soluble”.
As to `C[C@H]1c2cccc(O)c2C(=O)C2=C(O)[C@]3(O)C(=O)C(C(N)=O)=C(O)[C@@H](N(C)C)[C@@H]3[C@@H](O)[C@@H]21.O` [DOXYCYCLINE], in data set [2], the “Ratio CC50/IC50” value came out at 3.3.
For the compound `CC(=O)c1cccc(Oc2nc(C(Cl)(Cl)Cl)nc3ccccc23)c1`, the IC50 in the data set with Plasmodium falciparum came to 1700 nM. The compound further came in with a CC50 at 72 h in data set [1] of 1 µM. The “Ratio CC50/IC50” value in data set [2] came to 0.6. Further, in data set [3], the solubility result is given as “soluble”.
In the same order, the values of `ClC(Cl)(Cl)c1nc(Oc2ccc(Br)cc2)c2ccccc2n1` are 1800 nM, 45 µM, 25 and “soluble”.
Take `O=[N+]([O-])c1ccccc1COc1nc(C(Cl)(Cl)Cl)nc2ccccc12`: the IC50 in the data set on Plasmodium falciparum turned out to be 2300 nM. In data set [1], this compound showed a CC50 at 72 h greater than 10 µM. The “Ratio CC50/IC50” value in data set [2] was greater than 4.3. In addition, the solubility result in data set [3] is “Insoluble”.
As to `COc1ccc(COc2nc(C(Cl)(Cl)Cl)nc3ccccc23)cc1OC`, the IC50 in the data set on Plasmodium falciparum worked out at 3900 nM. In addition, the CC50 at 72 h in data set [1] is 118 µM. Moreover, the “Ratio CC50/IC50” value in data set [2] is recorded as 30.6. The solubility entry in data set [3] is “soluble”.
On to `ClC(Cl)(Cl)c1nc(Oc2ccc3ccccc3n2)c2ccccc2n1`, for which, in the data set on Plasmodium falciparum, the half-maximal inhibitory concentration (IC50) is greater than 10000 nM. Besides, in data set [1], half-maximal cytotoxicity (CC50 at 72 h) was put at 30.3 µM. Besides, the “Ratio CC50/IC50” value in data set [2] was less than 3. For the same compound, in data set [3], the solubility entry is listed as “soluble”.
Turning to `COc1ccc(COc2nc(C(Cl)(Cl)Cl)nc3ccccc23)cc1`, the IC50 in the data set on Plasmodium falciparum was greater than 10000 nM. In data set [1], this compound gave a CC50 at 72 h of 90.3 µM. The “Ratio CC50/IC50” value in data set [2] was less than 9. The solubility entry in data set [3] is given as “soluble”.
On to `O=[N+]([O-])c1ccc(COc2nc(C(Cl)(Cl)Cl)nc3ccccc23)cc1`, for which the IC50 with Plasmodium falciparum was 1800 nM. This compound displayed a CC50 at 72 h in data set [1] of 34.9 µM. For the same compound, the “Ratio CC50/IC50” value in data set [2] worked out at 19.4. For the same compound, the solubility entry in data set [3] is given as “soluble”.
Consider `ClC(Cl)(Cl)c1nc(OCc2cccc(OCc3ccccc3)c2)c2ccccc2n1`, for which, in the data set with Plasmodium falciparum, the IC50 is 3800 nM. Besides, in data set [1], the CC50 at 72 h was 62.5 µM. In data set [2], the “Ratio CC50/IC50” value is recorded as 16.4. The solubility entry in data set [3] is recorded as “soluble”.
The like results for `CC(Oc1nc(C(Cl)(Cl)Cl)nc2ccccc12)c1ccc(Cl)cc1Cl` (configuration not stated) were, in that order, 4200 nM, 30.2 µM, 7.2 and “soluble”.
The like results for `O=c1cc(Oc2nc(C(Cl)(Cl)Cl)nc3ccccc23)c2ccccc2o1` were, in that order, greater than 10000 nM, 59 µM, less than 5.9 and “soluble”.
The like results for `Clc1ccc(COc2nc(C(Cl)(Cl)Cl)nc3ccccc23)cc1` were, in that order, 2500 nM, 33.4 µM, 13.4 and “soluble”.
For `Cc1ccc(COc2nc(C(Cl)(Cl)Cl)nc3ccccc23)cc1`, the IC50 in the data set with Plasmodium falciparum amounted to 4000 nM. This compound displayed a CC50 at 72 h in data set [1] of 50.9 µM. Besides, the “Ratio CC50/IC50” value in data set [2] is recorded as 12.7. Further, in data set [3], the solubility result was “soluble”.
For the compound `FC(F)(F)c1ccc(COc2nc(C(Cl)(Cl)Cl)nc3ccccc23)cc1`, the half-maximal inhibitory concentration (IC50) with Plasmodium falciparum came to 2800 nM. This compound also had a CC50 at 72 h in data set [1] of 27.8 µM. Also, the “Ratio CC50/IC50” value in data set [2] amounted to 9.9. For the same compound, in data set [3], the solubility entry was “soluble”.
For the compound `CC(C)c1ccc(COc2nc(C(Cl)(Cl)Cl)nc3ccccc23)cc1`, in the data set on Plasmodium falciparum, the IC50 is greater than 10000 nM. The compound also came in with a CC50 at 72 h in data set [1] of 33.3 µM. The “Ratio CC50/IC50” value in data set [2] is less than 3.3. Also, in data set [3], the solubility result is recorded as “soluble”.
For the compound `O=Cc1ccccc1Oc1nc(C(Cl)(Cl)Cl)nc2ccccc12`, the IC50 in the data set on Plasmodium falciparum was 10000 nM. This compound displayed a CC50 at 72 h in data set [1] of 75 µM. In addition, the “Ratio CC50/IC50” value in data set [2] is given as 7.5. For the same compound, the solubility entry in data set [3] is on record as “soluble”.
In the case of `COc1cc(C=O)cc([N+](=O)[O-])c1Oc1nc(C(Cl)(Cl)Cl)nc2ccccc12`, the IC50 with Plasmodium falciparum is greater than 10000 nM. This compound also came in with a CC50 at 72 h in data set [1] of 57 µM. The “Ratio CC50/IC50” value in data set [2] is less than 5.7. For the same compound, the solubility entry in data set [3] was “soluble”.
Consider `COc1cccc(Oc2nc(C(Cl)(Cl)Cl)nc3ccccc23)c1`, for which it took 0.5 µM to reach half-maximal cytotoxicity in data set [1] (CC50 at 72 h). The “Ratio CC50/IC50” value in data set [2] came to 0.3. Also, the solubility entry in data set [3] is “soluble”.
As for `N#Cc1ccc(Oc2nc(C(Cl)(Cl)Cl)nc3ccccc23)cc1`, the 50% inhibitory concentration (IC50) in the data set with Plasmodium falciparum turned out to be 1600 nM. In data set [1], the CC50 at 72 h is greater than 8 µM. In addition, the “Ratio CC50/IC50” value in data set [2] is listed as greater than 5. Moreover, the solubility result in data set [3] is listed as “Insoluble”.
For the compound `Cc1cc(Oc2nc(C(Cl)(Cl)Cl)nc3ccccc23)ccc1Cl`, the IC50 with Plasmodium falciparum amounted to 900 nM. The same compound came in with a half-maximal cytotoxic concentration (CC50) at 72 h in data set [1] of 5.3 µM. Besides, the “Ratio CC50/IC50” value in data set [2] was determined as 5.9. Besides, in data set [3], the solubility entry is “soluble”.
Turning to `ClC(Cl)(Cl)c1nc(OCc2ccccc2)c2ccccc2n1`, the IC50 in the data set on Plasmodium falciparum is 2000 nM. The same compound displayed a CC50 at 72 h in data set [1] of 43.8 µM. The “Ratio CC50/IC50” value in data set [2] amounted to 21.9. Moreover, the solubility entry in data set [3] is on record as “soluble”.
